The record followed here is ChEMBL document CHEMBL4219056 (Bioorg Med Chem, 2018).

Activity calls are given as the source filed them.

Data set [1] has as its target Free fatty acid receptor 1 (Homo sapiens, UniProt O14842). The data set is described as follows: Agonist activity at human FFA1 expressed in CHO cells assessed as increase in intracellular Ca2+ flux by Fluo-4 dye based FLIPR assay. Type of data set: functional, cell-based. In outline:
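Stable human FFA1 CHO cells were seeded at 15 K cells/well and held 16 h at 37 °C in 5% CO2, then washed with HBSS. Ca2+ flux was read after graded compound addition. Response was scaled between vehicle and 10 µM γ-linolenic acid. EC50 is the mean of three independent determinations.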

Data set [2] can be described thus: Lipophilicity, log D of the compound at 100 uM at pH 7.4 after 24 hrs by HPLC method. Type of data set: physicochemical. Conditions: buffer. The procedure, abridged:
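Shake-flask method: 10 mM DMSO stock was added to equal volumes of 0.01 M phosphate buffer pH 7.4 and 1-octanol, giving 100 µM final. Vials were shaken 24 h at 700 rpm, then left 1 h to separate. The octanol phase was diluted ×10 and both phases were run on HPLC. Injections were in duplicate; three independent experiments were run.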

Data set [3] deals with Mus musculus. The data set is described as follows: Antidiabetic activity in ICR mouse assessed as reduction in blood glucose AUC (0 to 120 mins) at 40 mg/kg, po dosed 30 minutes prior to glucose challenge by OGTT relative to control. The class given is functional. In outline:
(§1)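 Fasting male ICR mice (10 weeks, 18-22 g) got a single oral dose in 0.5% carboxymethyl cellulose. Oral glucose (30% solution, 3 g/kg) followed 30 min later. Blood glucose was sampled at -30, 0, 15, 30, 60 and 120 min.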

The test system of data set [4] is Mus musculus. As to the kind of experiment: Antidiabetic activity in ICR mouse assessed as reduction in blood glucose AUC (0 to 120 mins) at 20 mg/kg, po dosed 30 minutes prior to glucose challenge by OGTT relative to control. Type of data set: functional. More on the design: scale not given: the % may be the effect or the level left. In outline:
as §1

The nature of data set [5]: Plasma clearance in fasted Sprague-Dawley rat at 3 mg/kg, po administered as single dose measured up to 24 hrs by LC-PDA-MS/MS analysis. Type of data set: ADME, organism-based. The procedure, abridged: (§2)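 Male SD rats (8 weeks, 180-200 g) were fasted 12 h and dosed once orally at 3 mg/kg, suspended in 0.5% methylcellulose, n = 4 per group. Tail-vein blood was drawn at 5, 15, 30 and 45 min and at 1, 2, 4, 6, 8, 12, 18 and 24 h. Plasma was stored at -20 °C. Methanol precipitation with internal standard preceded LC-PDA-MS/MS. Values are mean ± SD.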

Data set [6] can be described thus: Cmax in fasted Sprague-Dawley rat at 3 mg/kg, po administered as single dose by LC-PDA-MS/MS analysis. Type of data set: ADME, organism-based. On the set-up: dose 3 mg/kg, route oral. The note with it: in vivo. The procedure, abridged:
as §2

Data set [7] in a line: AUC (0 to 24 hrs) in fasted Sprague-Dawley rat at 3 mg/kg, po administered as single dose by LC-PDA-MS/MS analysis. The class given is ADME, organism-based. Conditions: in vivo. More on the design: dose 3 mg/kg, time < 24 hr, route oral. In outline:
as §2

Data set [8] is described as follows: Half life in fasted Sprague-Dawley rat at 3 mg/kg, po administered as single dose by LC-PDA-MS/MS analysis. Conditions: in vivo. Type of data set: ADME, organism-based. In outline:
as §2

Sequence of Free fatty acid receptor 1 (O14842 whole entry): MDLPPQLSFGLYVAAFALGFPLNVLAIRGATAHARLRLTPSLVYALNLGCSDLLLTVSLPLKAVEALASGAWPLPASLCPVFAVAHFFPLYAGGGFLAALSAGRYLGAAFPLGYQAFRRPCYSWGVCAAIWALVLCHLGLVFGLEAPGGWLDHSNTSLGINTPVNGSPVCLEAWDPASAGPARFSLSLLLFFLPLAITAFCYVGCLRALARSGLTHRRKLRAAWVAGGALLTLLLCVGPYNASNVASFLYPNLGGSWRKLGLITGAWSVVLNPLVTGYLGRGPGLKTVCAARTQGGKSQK

In the case of `Cc1nn(C)c(C)c1-c1cccc(COc2ccc3c(c2)OCC3CC(=O)O)c1` (stereo unspecified), the concentration for a half-maximal effect (EC50) in data set [1] came to 0.104 µM.
The same measure, in the same setting: under `[2H]C([2H])(Cc1ccc(OCc2cccc(-c3c(C)noc3C)c2)cc1F)C(=O)O` stands 0.0457 µM.
With `Cc1ccc(-c2c(C)noc2C)cc1COc1ccc2c(c1)OCC2CC(=O)O` (stereo unspecified), the EC50 in data set [1] was found to be 0.0537 µM. Also, the log distribution coefficient (logD) at 24 h, 100 µM in data set [2] came to 2.07.
For the molecule `Cc1noc(C)c1-c1cc(COc2ccc3c(c2)OCC3CC(=O)O)ccc1Cl` (stereo unspecified), in data set [1], the EC50 worked out at 0.0186 µM. For the same molecule, the logD at 24 h, 100 µM in data set [2] is 1.96. Besides, the result in data set [3] was Active.
As to `[2H]C([2H])(Cc1ccc(OCc2cccc(-c3c(C)noc3C)c2)cc1)C(=O)O`, in data set [1], the EC50 was determined as 0.0384 µM. Moreover, in data set [2], the logD at 24 h, 100 µM was 1.83.
On to `Cc1noc(C)c1-c1cccc(COc2ccc(CCC(=O)O)cc2)c1`, for which the outcome in data set [3] (tested as the 2H-labelled form) was Active.
As to `Cc1ccsc1-c1cccc(COc2ccc3c(c2)OCC3CC(=O)O)c1` (stereo unspecified), the EC50 in data set [1] was 0.157 µM.
As for `Cc1noc(C)c1-c1cccc(COc2ccc3c(c2)OCC3CC(=O)O)c1` (stereo unspecified), the EC50 in data set [1] came out at 0.0275 µM. In data set [2], this molecule had a logD at 24 h, 100 µM of 1.57. In addition, the outcome in data set [3] was Active.
In the case of `Cc1cc(OCCCS(C)(=O)=O)cc(C)c1-c1cccc(COc2ccc3c(c2)OC[C@H]3CC(=O)O)c1`, in data set [4], the Activity was found to be 37.5%. The CL/F in data set [5] was 0.618 mL/min/kg. The molecule further registered a Cmax in data set [6] of 6460 ng/mL. The same molecule yielded an AUC(0-t) at 24 h in data set [7] of 79.5 µg·h/mL. Moreover, in data set [8], the half-life is 4.29 h.
For the molecule `Cc1noc(C)c1-c1ccc(Cl)c(COc2ccc3c(c2)OCC3CC(=O)O)c1` (stereo unspecified), the EC50 in data set [1] worked out at 0.0397 µM. In data set [2], this molecule had a logD at 24 h, 100 µM of 2.13. Moreover, the result in data set [3] was Active.
As to `Cc1noc(C)c1-c1cc(COc2ccc3c(c2)OC[C@H]3CC(=O)O)ccc1Cl`, the EC50 in data set [1] is 0.0079 µM. The molecule further gave a logD at 24 h, 100 µM in data set [2] of 1.93. In addition, in data set [3], the Activity is 26.2%. The molecule further gave a CL/F in data set [5] of 0.308 mL/min/kg. For the same molecule, the highest level in data set [6] (Cmax) was 14100 ng/mL. The molecule further came in with an AUC(0-t) at 24 h in data set [7] of 142 µg·h/mL. The half-life in data set [8] is 4.65 h.
For `Cc1ccc(C)n1-c1cccc(COc2ccc3c(c2)OCC3CC(=O)O)c1` (stereo unspecified), the concentration for a half-maximal effect (EC50) in data set [1] worked out at 0.0536 µM. Besides, the logD at 24 h, 100 µM in data set [2] stood at 3.95.

By EC50 is commonly meant the concentration needed to bring the measured effect to its halfway point. One may read the logD as the decadic logarithm of the distribution of all forms, ionised or not, between an organic phase and buffer at a given pH. What is called CL/F is clearance divided by bioavailability, as obtained after extravascular dosing. Broadly, the Cmax is the maximum level reached in the sampled fluid or tissue. In general, AUC(0-t) refers to the area under the concentration-time curve up to a stated or last time point. Broadly, the half-life is the time needed for the level to fall by half in the phase considered.
